Results taken from ChEMBL document CHEMBL1641569, “Synthetic conjugates of genistein affecting proliferation and mitosis of cancer cells” (Bioorg Med Chem, 2011).
The source made the active and inactive calls. The calls are words filed in the database; no cut-off is given here.

How the values were obtained:
HCT-116 [1] = assay: Inhibition of mitosis in human HCT116 cells assessed as mitotic index at 20 uM after 24 hrs by fluorescence assay; type: functional
Outline: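 Cells treated 24 h, collected as for cell cycle analysis, cytospun, fixed in cold methanol, stained with 3 µM DAPI; mitotic cells counted among 1000 cells under 40× objective. Mean ± SD from three independent experiments.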

HCT-116 [2] = assay: Cell cycle arrest in human HCT116 cells assessed as accumulation at G2/M phase at 5 to 20 uM after 24 hrs by propidium iodide staining-based flow cytometry; type: functional
Outline: (§1)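 Subconfluent cultures exposed continuously to compound; floating and trypsinized adherent cells pooled, PBS-washed, fixed in ice-cold 70% ethanol 30 min, RNase (100 µg/mL) treated, stained with propidium iodide, DNA content measured by flow cytometry to give G1, S, G2/M, apoptotic (sub-G1) and polyploid fractions. Experiments repeated at least twice.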

HCT-116 [3] = assay: Cytotoxicity against human HCT116 cells after 72 hrs by MTT assay; type: functional, cell-based; details: HCT-116, 72 h
HCT-116 [4] = assay: Cell cycle arrest in human HCT116 cells assessed as accumulation at G2/M phase after 24 hrs by propidium iodide staining-based flow cytometry; type: functional; outline: as §1

| SMILES | Activity (HCT-116 [1]) | Activity (HCT-116 [2]) | IC50 (HCT-116 [3]) | Activity (HCT-116 [4]) |
| --- | --- | --- | --- | --- |
| O=c1c(-c2ccc(O)cc2)coc2cc(OCCCCCO)cc(O)c12 | 3 | inactive | 6.92 µM |  |
| CC(=O)O[C@@H]1C=C[C@H](OCCOc2cc(O)c3c(=O)c(-c4ccc(O)cc4)coc3c2)O[C@H]1C | 1.3 | inactive | 9.32 µM |  |
| CC(=O)OC[C@H]1O[C@H](OCCCOc2cc(O)c3c(=O)c(-c4ccc(O)cc4)coc3c2)C=C[C@@H]1OC(C)=O |  |  | 19.9 µM |  |
| CC(=O)OC[C@H]1O[C@@H](O[C@H]2C=C[C@@H](OCCCCCOc3cc(O)c4c(=O)c(-c5ccc(O)cc5)coc4c3)O[C@@H]2COC(C)=O)[C@H](OC(C)=O)[C@@H](OC(C)=O)[C@H]1OC(C)=O |  |  | > 20 µM |  |
| CC(=O)OC[C@H]1O[C@H](OCCCCCOc2cc(O)c3c(=O)c(-c4ccc(O)cc4)coc3c2)C=C[C@@H]1OC(C)=O | 5.2 |  | 8.45 µM | Dose-dependent effect |
| CCCO[C@H]1C=C[C@@H](OC(C)=O)[C@H](C)O1 |  |  | 550 µM |  |
